Source: ChEMBL document CHEMBL1131190, “Synthesis of 7-benzylamino-6-chloro-2-piperazino-4-pyrrolidinopteridine and novel derivatives free of positional isomers. Potent inhibitors of cAMP-specific phosphodiesterase and of malignant tumor cell growth” (J Med Chem, 1998)

Assays:
[1] = Growth inhibition of LXFL529L cells by sulforhodamine B assay, incubation time 3 days and IC50 was calculated survival of treated cells over control cells X 100[T/C%]; assay type: functional; settings: Homo sapiens, LXFL 529L, 72 h
Outline: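 LXFL529L cells grown in RPMI 1640 with extra glutamine (300 mg/L), 1% penicillin/streptomycin and 10% newborn calf serum at 37 °C, 5% CO₂, mycoplasma-free. Seeded, grown 24 h, then exposed continuously to drug for 3 d. Sulforhodamine B read-out expressed as % T/C of controls. IC50 from mean ± SEM of two separate assays, each in quadruplicate.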

Phosphodiesterase 4 = Phosphodiesterase 4 (Homo sapiens, UniProt P27815+Q08499+Q07343+Q08493); test: Inhibition of cAMP hydrolysis by inhibiting phosphodiesterases (PDE4), isolated from tumor tissue of human large cell lung tumor xenograft LXFL-529, grown in nude mice.; assay type: protein assay

Compound | IC50 (Phosphodiesterase 4) | IC50 [1]
c1ccc(CNc2cnc3c(N4CCCC4)nc(N4CCNCC4)nc3n2)cc1 | 0.36 µM | 7.3 µM
Clc1nc2c(N3CCCC3)nc(N3CCNCC3)nc2nc1NCc1ccccc1 | 0.016 µM | 2.3 µM
CN(C)c1nc2nc(N3CCNCC3)nc(N(C)C)c2nc1Cl | 1.2 µM | > 20 µM
CN(C)c1nc2nc(N3CCNCC3)nc(N3CCCC3)c2nc1Cl | 0.046 µM | 5.8 µM
CN(C)c1nc(N2CCNCC2)nc2nc(NCc3ccccc3)c(Cl)nc12 | 0.3 µM | 5.9 µM
OCCNc1nc(N2CCCC2)c2nc(Cl)c(NCc3ccccc3)nc2n1 | 2.8 µM | 15.2 µM
CN(C)c1nc(N2CCCC2)c2nc(Cl)c(NCc3ccccc3)nc2n1 | 1.8 µM | 11.8 µM
O=C1CN(c2nc(N3CCCC3)c3nc(Cl)c(NCc4ccccc4)nc3n2)CCN1 | 4.2 µM | 9.5 µM
CN1CCN(c2nc(N3CCCC3)c3nc(Cl)c(NCc4ccccc4)nc3n2)CC1 | 3.1 µM | 6.5 µM
Clc1nc2c(N3CCCC3)nc(N3CCOCC3)nc2nc1NCc1ccccc1 | 2.5 µM | > 20 µM

More lines, main results first:

IC50 (Phosphodiesterase 4) | Compound | IC50 [1]
0.65 µM | CN(C)c1nc2c(N3CCCC3)nc(Cl)nc2nc1NCc1ccccc1 | > 20 µM
3.7 µM | NCCNc1nc(N2CCCC2)c2nc(Cl)c(NCc3ccccc3)nc2n1 | 3.2 µM
0.059 µM | Clc1nc2c(N3CCCC3)nc(N3CCNCC3)nc2nc1N1CCCC1 | 3.1 µM
0.083 µM | Clc1nc2c(NCc3ccccc3)nc(N3CCNCC3)nc2nc1N1CCCC1 | 4 µM
5.9 µM | CC(=O)N1CCN(c2nc(N3CCCC3)c3nc(Cl)c(NCc4ccccc4)nc3n2)CC1 | 13 µM
